Reference: ChEMBL document CHEMBL1134340, “GnRH antagonists: a new generation of long acting analogues incorporating p-ureido-phenylalanines at positions 5 and 6” (J Med Chem, 2001)
≈ marks a conversion by molar mass, not a printed value. Where a SMILES comes first, the peptide text is derived from it. [ ]: non-standard residue; d: D form. d(hArg(Et2)) = CCN=C(NCC)NCCCC[C@@H](N)C(=O)O; hArg(Et2) = CCN=C(NCC)NCCCC[C@H](N)C(=O)O; dPhe(4-Cl) = N[C@H](Cc1ccc(Cl)cc1)C(=O)O; d2Nal = N[C@H](Cc1ccc2ccccc2c1)C(=O)O; dCit = NC(=O)NCCC[C@@H](N)C(=O)O; d3Pal = N[C@H](Cc1cccnc1)C(=O)O

Tests used:
Rattus norvegicus [1] = organism: Rattus norvegicus; test: Compound was tested for inhibition of Leutenizing hormone release at 24 hours (very short duration) in castrated male rat assay; NI means no inhibition at 24 hr; type: functional, organism-based
Method in brief: (§1)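 Male Sprague-Dawley rats (180-200 g), castrated under ether 10 days earlier, 5 per group. 50 µg/rat given sc in 100 µL 40 mM phosphate buffer with 0.1% BSA and 0.6% DMSO; acyline run as internal standard. Tail blood taken predose and at 24, 48, 72, 96 (sometimes 120) h; plasma LH by RIA. Duration classed by >80% LH inhibition at each time.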

Rattus norvegicus [2] = organism: Rattus norvegicus; test: Compound was tested for inhibition of Leutenizing hormone release at 48 hours (intermediate duration) in castrated male rat assay; type: functional; method in brief: as §1
Rattus norvegicus [3] = organism: Rattus norvegicus; test: Compound was tested for histamine release at a concentration of 150 ug/mL; type: functional
Method in brief: (§2)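 Sprague-Dawley rat peritoneal mast cells, Percoll-purified, in heparinized balanced salt solution with albumin, pH 7.2. Cells exposed to compound or vehicle for 2 min at 37 °C. Supernatant histamine measured spectrofluorometrically after o-phthalaldehyde derivatization; pellets lysed for retained histamine. Reported as % of total histamine released, corrected for spontaneous release in vehicle.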

[4] = target: T1, Gonadotropin-releasing hormone receptor (Homo sapiens, UniProt P30968); test: Antagonism of human GnHR receptor, determined in a reporter gene assay in HEK293 cells; type: functional, cell-based
T1 sequence (P30968 whole entry): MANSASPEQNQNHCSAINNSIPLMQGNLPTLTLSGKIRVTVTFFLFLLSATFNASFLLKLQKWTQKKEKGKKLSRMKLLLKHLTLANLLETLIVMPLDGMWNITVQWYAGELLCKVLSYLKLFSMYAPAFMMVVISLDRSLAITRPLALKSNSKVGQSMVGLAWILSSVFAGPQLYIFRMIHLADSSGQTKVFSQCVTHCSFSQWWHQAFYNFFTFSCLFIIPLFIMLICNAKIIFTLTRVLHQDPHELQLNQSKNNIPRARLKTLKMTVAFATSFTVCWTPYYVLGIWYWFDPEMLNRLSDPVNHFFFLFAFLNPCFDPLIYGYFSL
Method in brief: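 HEK293 cells stably expressing cloned human GnRH receptor plus luciferase reporter under LH alpha subunit promoter, plated 24 h before assay. Compound in 1% DMSO added 10 min at 37 °C, then GnRH at 3 nM final; 5 h incubation, luciferase luminescence read. Six concentrations in duplicate; blank-subtracted cps as % of GnRH control; mean of two determinations.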

[5] = target: T1, Gonadotropin-releasing hormone receptor; test: Competitive antagonism of GnRH-induced response in the reporter gene assay; type: functional; settings: read-out: pA2 (converted)
Method in brief: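 Same HEK293 human GnRH receptor luciferase reporter cells. Seven-point GnRH curve (10 µM to 10 pM final) run in duplicate without or with four to five increasing compound concentrations (10 min preincubation, 37 °C), then 5 h and luminescence. GnRH EC50 at each level by four-parameter logistic fit, giving pA2; mean of two determinations in duplicate.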

Rattus norvegicus [6] = organism: Rattus norvegicus; test: Compound was tested for inhibition of Leutenizing hormone release at 72 hours (long duration) in castrated male rat assay; type: functional; set-up: concentration or dose not given beside the values; method in brief: as §1
Rattus norvegicus [7] = organism: Rattus norvegicus; test: Effective dose for histamine release was determined; type: functional
Method in brief: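 ED50 for histamine release calculated from % release values across concentrations in rat peritoneal mast cell assay (2 min, 37 °C, o-phthalaldehyde fluorometric read-out, corrected for vehicle release).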

Rattus norvegicus [8] = organism: Rattus norvegicus; test: Compound was tested for histamine release at a concentration of 1 ug/mL; type: functional; method in brief: as §2
Rattus norvegicus [9] = organism: Rattus norvegicus; test: Compound was tested for histamine release at a concentration of 10 ug/mL; type: functional; method in brief: as §2
Rattus norvegicus [10] = organism: Rattus norvegicus; test: Compound was tested for histamine release at a concentration of 3 ug/mL; type: functional; method in brief: as §2
Rattus norvegicus [11] = organism: Rattus norvegicus; test: Compound was tested for histamine release at a concentration of 100 ug/mL; type: functional; method in brief: as §2
Rattus norvegicus [12] = organism: Rattus norvegicus; test: Compound was tested for histamine release at a concentration of 30 ug/mL; type: functional; method in brief: as §2

Structure (SMILES)	NI (Rattus norvegicus [1])	Inhibition (Rattus norvegicus [2]) [%]	ED50 (Rattus norvegicus [7]) [µg/mL]	HR (Rattus norvegicus [9]) [%]	other results
CC(=O)N[C@H](Cc1ccc2ccccc2c1)C(=O)N[C@H](Cc1ccc(Cl)cc1)C(=O)N[C@H](Cc1cccnc1)C(=O)N[C@@H](CO)C(=O)N[C@@H](CCCCNC(=O)[C@H]1CC(=O)NC(=O)N1)C(=O)N[C@H](CCCCNC(=O)[C@@H]1CC(=O)NC(=O)N1)C(=O)N[C@@H](CC(C)C)C(=O)N[C@@H](CCCCNC(C)C)C(=O)N1CCC[C@H]1C(=O)N[C@H](C)C(N)=O	no inhibition at 24 hr				
CC(=O)N[C@H](Cc1ccc2ccccc2c1)C(=O)N[C@H](Cc1ccc(Cl)cc1)C(=O)N[C@H](Cc1cccnc1)C(=O)N[C@@H](CO)C(=O)N[C@@H](Cc1ccc(NC(=O)[C@H]2CC(=O)NC(=O)N2)cc1)C(=O)N[C@H](Cc1ccc(CNC(N)=O)cc1)C(=O)N[C@@H](CC(C)C)C(=O)N[C@@H](CCCCNC(C)C)C(=O)N1CCC[C@H]1C(=O)N[C@H](C)C(N)=O		>80			
CC(=O)Nc1ccc(C[C@@H](NC(=O)[C@H](CNC(=O)[C@@H]2CC(=O)NC(=O)N2)NC(=O)[C@H](CO)NC(=O)[C@@H](Cc2cccnc2)NC(=O)[C@@H](Cc2ccc(Cl)cc2)NC(=O)[C@@H](Cc2ccc3ccccc3c2)NC(C)=O)C(=O)N[C@@H](CC(C)C)C(=O)N[C@@H](CCCCNC(C)C)C(=O)N2CCC[C@H]2C(=O)N[C@H](C)C(N)=O)cc1	no inhibition at 24 hr				HR (Rattus norvegicus [3]): 96%
CC(=O)N[C@H](Cc1ccc2ccccc2c1)C(=O)N[C@H](Cc1ccc(Cl)cc1)C(=O)N[C@H](Cc1cccnc1)C(=O)N[C@@H](CO)C(=O)N[C@@H](Cc1ccc(O)cc1)C(=O)N[C@H](CCCNC(N)=O)C(=O)N[C@@H](CC(C)C)C(=O)N[C@@H](CCCNC(=N)N)C(=O)N1CCC[C@H]1C(=O)N[C@H](C)C(N)=O [CETRORELIX] (Ac-[d2Nal][dPhe(4-Cl)][d3Pal]SY[dCit]LRP[dA]-NH2)			1.3 (≈ 0.908 µM)	64	IC50 [4]: 4.2 nM; Kb [5]: 1.26 nM; Inhibition (Rattus norvegicus [6]): >80%; HR (Rattus norvegicus [8]): 34%; HR (Rattus norvegicus [10]): 5%
CC(=O)Nc1ccc(C[C@@H](NC(=O)[C@@H](NC(=O)[C@H](CO)NC(=O)[C@@H](Cc2cccnc2)NC(=O)[C@@H](Cc2ccc(Cl)cc2)NC(=O)[C@@H](Cc2ccc3ccccc3c2)NC(C)=O)N(C)C(N)=O)C(=O)N[C@@H](CC(C)C)C(=O)N[C@@H](CCCCNC(C)C)C(=O)N2CCC[C@H]2C(=O)N[C@H](C)C(N)=O)cc1	no inhibition at 24 hr				
CC(=O)O.CC(=O)O.CC/N=C(\NCC)NCCCC[C@H](NC(=O)[C@H](CC(C)C)NC(=O)[C@@H](CCCCN/C(=N/CC)NCC)NC(=O)[C@H](Cc1ccc(O)cc1)NC(=O)[C@H](CO)NC(=O)[C@@H](Cc1cccnc1)NC(=O)[C@@H](Cc1ccc(Cl)cc1)NC(=O)[C@@H](Cc1ccc2ccccc2c1)NC(C)=O)C(=O)N1CCC[C@H]1C(=O)N[C@H](C)C(N)=O [GANIRELIX ACETATE] (Ac-[d2Nal][dPhe(4-Cl)][d3Pal]SY[d(hArg(Et2))]L[hArg(Et2)]P[dA]-NH2)		>80	11	30	HR (Rattus norvegicus [11]): 62%; HR (Rattus norvegicus [12]): 57%
